In the library only some 4.1% were active in any assay of this set; here they are far more common.
UPR XBP1 act: activators of adaptive XBP1 UPR arm, primary screen, cell-based, CHO-XBP1 luciferase reporter, luminescence, uHTS; AID 463104, 2010; activation, % at 20 µM; 330,000 compounds, 0.33% hits; IRE1-XBP1 UPR activation; percent of tunicamycin response, DMSO as zero;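 active = versus positive control, 20 µM dose yields 30% or more activation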;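 also: 100% = tunicamycin at 10 µg/mL and 0% = DMSO only wells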
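Assay system: IRE1-XBP1 luciferase reporter CHO line. Input: 1000 cells/well. Buffer or medium: F12 with 10% serum. Doses: 20 µM, 1% DMSO. Times: overnight seeding at 37 °C, 6 h compound treatment at 37 °C. Technique: Steady-Glo luciferase glow luminescence, 10 min after reagent addition.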
Mdm2-MdmX inh: inhibitors of human Mdm2-MdmX association, primary screen, cell-based, luminescence, split luciferase, SaOS-2, uHTS; SaOS-2 split-luciferase Mdm2/MdmX complementation; inhibition, % at 8 µM; 330,000 compounds, 3% hits; AID 485346, 2010;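 active = inhibition of at least 50% at 8 µM in the primary screen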
UPR CHOP act: activators of apoptotic CHOP UPR arm, primary screen, cell-based, CHO-CHOP luciferase reporter, luminescence, uHTS | UPR activation; percent of tunicamycin response over DMSO baseline | activation, % at 10 µM | 330,000 compounds, 0.34% hits | AID 449763, 2010;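 active = at 10 µM dose, activation of 40% or more, normalized to positive control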;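 also: 100% = tunicamycin at 10 µg/mL and 0% = DMSO alone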
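measured by = luciferase luminescence | assay system = CHO-CHOP cells, stable luciferase reporter of PERK-eIF2a-CHOP signalling | amount = 500 reporter cells seeded per well | timing = 6 h compound exposure at 37 °C after overnight seeding | controls = positive tunicamycin 10 µg/mL, negative DMSO alone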
Apaf1 inhib: inhibitors of human Apaf-1 apoptosome, primary screen, biochemical, DEVD-Rh110 fluorescence, uHTS; Apoptotic protease-activating factor 1 (Homo sapiens), O14727; reconstituted apoptosome caspase-3 activity; AID 489030, 2010; 330,000 compounds, 0.71% hits; inhibition, % at 20 µM; active = inhibition of at least 40% at 20 µM;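 also: plate controls were DMSO wells for no effect and DEVD-CHO caspase inhibitor wells for full effect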
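detection = Rh110 fluorescence intensity | test system = biochemical Apaf-1 apoptosome reconstitution | also added = cytochrome c and DEVD-Rh110 substrate | schedule = 30 min plus 50 min, RT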
UBC13 polyUb: UBC13 polyubiquitin chain formation inhibitors, primary screen, biochemical, TR-FRET, uHTS. Ubiquitin-conjugating enzyme E2 N (Homo sapiens), P61088. inhibition, % at 20 µM. 330,000 compounds, 0.47% hits; in the data active = inhibition above about 45%, passing the limit was not always enough
Target sequence (P61088 whole entry, looked up): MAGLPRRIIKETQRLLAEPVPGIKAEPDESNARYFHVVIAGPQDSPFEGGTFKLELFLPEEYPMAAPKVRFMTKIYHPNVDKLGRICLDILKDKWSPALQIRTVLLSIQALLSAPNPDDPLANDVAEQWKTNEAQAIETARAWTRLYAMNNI
Mdm2-MdmX conf: Mdm2-MdmX complex disruptors, retested hits, confirmation, luminescence, single concentration. Mdm2-MdmX binding, luminescent assay. inhibition, % at 8 µM. 10,000 compounds, 55% hits. AID 489028, 2010. shares compounds with Mdm2-MdmX inh; in the data active = inhibition above about 40%
FLuc counter: full-length luciferase signal inhibition, confirmation, counter-screen for Mdm2/MdmX interaction inhibitor project, cell-based, single concentration, SaOS-2. shares compounds with Mdm2-MdmX inh. SaOS-2 full-length luciferase counterscreen, luminescence. inhibition, % at 8 µM. 6,200 compounds, 77% hits;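 active = mean inhibition at 8 µM reaching about 37%, which flags the compound as non-specific, limit read from the data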;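 also: p53-null SaOS-2 cells with luciferase driven by a doxycycline-inducible promoter; compound on cells about two nights before reading with doxycycline added after day one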
Numbers without * were called inactive; nt = no result shown; ! = a repeat was not active.

SMILES	UPR XBP1 act	Mdm2-MdmX inh	UPR CHOP act	Apaf1 inhib	UBC13 polyUb	Mdm2-MdmX conf	FLuc counter
COc1ccc(C(OCC(O)CNCCc2ccc(S(N)(=O)=O)cc2)c2ccc(OC)cc2)cc1 (configuration not stated)	0	19	2	8	17	nt	nt
O=C(NCCc1ccccc1)C1CCC(Cn2c(=O)c3ccccc3n(Cc3cccc(F)c3)c2=O)CC1 (configuration not stated)	18	49	0	4	10	nt	nt
COc1ccc(/C=N/NC(=O)c2nc(-c3ccccc3)cc(-c3ccccc3)n2)cc1OC	8	72*	13	21	-16	71*	86*
Cc1cc(Nc2cccc([N+](=O)[O-])c2)c2ccccc2n1	-1	-19	-2	-10	-10	nt	nt
O=C(CCl)c1ccc2c(c1)CCN2C(=O)C1CC1	-11	80*	-9	10	0	39	27
FC(F)(F)c1ccc(C2[C@H]3CN(Cc4ccc(-c5ccccc5)cc4)[C@H](c4ccccc4)C34CC2(c2cccnc2)C4)cc1 (some centres not stated)	1	54*	1	24	-52	38	58*
O=C(NNC(=O)c1cc2cc(OC(F)(F)F)ccc2[nH]1)c1cccc(C(F)(F)F)c1	0	-7	4	-11	-2	nt	nt
O=C(Nc1ccc(Cl)c(Cl)c1)Nc1nccs1	3	19	2	20	12	nt	nt
CCOc1ccc(NC(=O)c2cc(=O)[nH]c3ccccc23)cc1	-3	14	1	-12	-6	nt	nt
Cc1cc(C)c(C(=O)NC2CCCc3c2cnn3-c2cccc(C)c2C)o1 (configuration not stated)	-3	78*	-1	4	5	75*	43*
COc1ccc(CCNC(=S)Nc2cccc3ccccc23)cc1	-5	64*	2	7	4	33	nt
N=c1c(C(=O)NCC2CCCO2)cc2c(=O)n3ccccc3nc2n1Cc1ccccc1Cl (configuration not stated)	0	64*	0	7	-8	26	nt
Cc1ccc(C(=O)c2c3ccc(C(F)(F)F)cc3[n+]([O-])n2CCC(N)=O)cc1	-2	-3	-1	5	-21	nt	nt
Cc1cc(C(=O)CSc2nn3c(=O)c(C(C)(C)C)nnc3s2)c(C)n1C	0	8	0	9	-8	nt	nt
Nc1c2ccccc2nc2ccccc12	-2	71*	0	-9	-21	71*	51*!
COc1cc(/C=C2/SC(=Nc3ccc(O)cc3)NC2=O)ccc1O	14	74*	1	-1	27	72*	68*
COC(=O)C1=C(C)NC(C)=C(C(=O)OC)C1c1ccccc1[N+](=O)[O-]	-8	97*	3	-9	-8	53*	28
CN1c2ccccc2C(C)(C)C12CC(c1ccc(S(=O)(=O)N3CCCCC3)cc1)=NO2 (configuration not stated)	-2	65*	2	-4	20	74*	74*
Cc1ccc(Cl)cc1N1CCN(CC(=O)Nc2ccc(CN3CCCCC3)cc2)CC1	3	69*	-2	17	13	43*	60*
CCNC(=O)/C(C#N)=C/c1c(N2CCCCCC2)nc2c(C)cccn2c1=O	-4	22	1	13	8	nt	nt
COc1ccc(CCNC(=O)c2c(O)c3ccccc3[nH]c2=O)cc1OC	3	11	0	14	10	nt	nt
CNc1nc(N)c([N+](=O)[O-])c(NC2CCCCC2)n1	9	2	-2	7	11	nt	nt
Oc1ccc(Nc2nc(-c3ccccc3O)nc3ccccc23)cc1	8	54*	1	18	14	24	nt
COc1cc(OC)cc(C(=O)O/N=C(\N)c2cccc(C)c2)c1	2	73*	5	7	2	44*	105*
CCOC(=O)c1c(NC(=O)Cn2cnc([N+](=O)[O-])n2)sc(C)c1C	-3	3	1	10	20	nt	nt
SMILES	UPR XBP1 act	Mdm2-MdmX inh	UPR CHOP act	Apaf1 inhib	UBC13 polyUb	Mdm2-MdmX conf	FLuc counter
CC(=O)c1c(C)[nH]c(C(=O)OCC(=O)Nc2cc(S(=O)(=O)N3CCCC3)ccc2Cl)c1C	0	54*	2	6	10	35	nt
Cc1cc(C)c(NC(=O)CNC(=O)CN(C)Cc2ccc(Br)s2)c(C)c1	-2	11	0	0	12	nt	nt
Cc1ccc(C(=O)c2coc3c2C(=O)C(=O)c2ccccc2-3)cc1	6	-72	8	18	-31	nt	nt
OCCCNc1ncnc2scc(-c3ccc(Cl)cc3)c12	3	71*	-1	3	8	60*	33
CC(=O)Nc1cccc(NC(=O)Nc2cccc(F)c2)c1	1	4	1	-11	4	nt	nt
CCOC(=O)C(CN1CCCC1)c1ccccc1 (configuration not stated)	1	-3	-2	5	4	nt	nt
O=C(/C=C/c1ccccc1F)c1cccc([N+](=O)[O-])c1	2	25	-2	4	7	nt	nt
COc1ccc(-c2cc(C)no2)cc1S(=O)(=O)N1CCN(c2cccc(C)c2)C(C)C1 (configuration not stated)	-6	53*	-1	2	-6	45*	61*
O=C([C@H](Cc1ccc(O)cc1)n1cc(CCO)nn1)N1CCNCC1	-1	10	-1	-3	-3	nt	nt
COc1ccc(C(=O)NCC(=O)N2CCN(C(=O)c3ccco3)CC2)cc1[N+](=O)[O-]	-1	-3	0	-6	2	nt	nt
Fc1ccc(-[n+]2nc(Nc3ccccc3)sc2-c2c(Cl)cccc2Cl)cc1	4	67*	-2	33	27	24	48*
Cc1nc2sc3c(NCc4ccco4)ncnc3c2c2c1COC(C)(C)C2	6	63*	-1	3	12	46*	37*

Bioassay records (PubChem)
